# Compound activity: PubChem BioAssay, SRMLSC
# These entries were drawn from the full list.
# E coli WT inh = blocks growth of wild type E. coli BW25113; inhibition, % at 10 µM; E. coli BW25113 growth inhibition, OD600; hit rate 0.05% among 20,000; in the data active means inhibition above about 40%;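 further: bacteria exposed to compound for 20 hours at 37 °C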
#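 System: bacterial strain in a whole-cell growth screen; medium: LB broth with 50 µg/mL kanamycin; detection: absorbance at 615 nm; schedule: 20 h exposure, 37 °C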
# * marks the source's active call; other numbers are inactive results.
SMILES,E coli WT inh
CCOc1ccc(NC(=O)C2CC(=O)N(C(C)C)C2)cc1 (stereo not drawn),-2
O=C(CSc1nccc(=O)[nH]1)Nc1ccc(Br)c(Cl)c1,-33
CCOC(=O)C1=C(CN2CCC(C)CC2)NC(=O)NC1c1ccc(Cl)cc1 (stereo not drawn),5
COC(=O)c1ccc(-c2ccc(CNCC(O)c3ccccc3)o2)cc1 (stereo not drawn),0
O=C(NCC1COCCO1)C1CCN(S(=O)(=O)c2ccccc2)CC1 (stereo not drawn),-2
Cc1cc(C(=O)N2CCN(CCc3ccccc3)CC2)no1,5
CCOC(=O)N1CCN(c2cc3[nH]c(=S)[nH]c3cc2F)CC1,10
Cc1ccc(N(C)C(=O)N2CCN(c3ccccn3)CC2)cc1,6
CCOC(=O)C1CSC(CC(=O)Nc2ccc(Cl)cc2)C(=O)N1 (stereo not drawn),-3
CC1c2nc3ccccc3n2C(CC(=O)NCc2ccccn2)C(=O)N1Cc1ccccc1 (stereo not drawn),-3
Cc1nc2ccc(C(C(F)(F)F)(C(F)(F)F)C(F)(F)F)cc2[nH]1,-8
O=C(OCCCCN1C(=O)c2ccccc2C1=O)c1n[nH]c2ccccc12,-1
Cc1ccc(Br)cc1S(=O)(=O)N1CCN(c2ccccc2)CC1,4
Cc1cccc(C)c1-n1nnnc1S(=O)(=O)Cc1ccccc1Cl,-16
Cc1onc(-c2ccccc2)c1C(=O)Nc1nnc(COc2ccc(Cl)cc2)s1,-26
CCn1cc(C(=O)NCc2ccco2)c(=O)c2cc(F)c(N3CCN(C(=O)c4ccco4)CC3)cc21,10
CCOc1ccc(CCNS(=O)(=O)c2cccc3nsnc23)cc1OCC,-28
Nc1nc(N2CCN(C/C=C/c3ccccc3)CC2)nc2ccccc12,-1
COc1ccccc1C1/C(=C(\O)c2c(C)nc3c(C)cccn23)C(=O)C(=O)N1CCCN(C)C (stereo not drawn),-5
CC(C)NC(=O)c1cc(=O)n(C)c(=O)n1C,-12
COc1cccc2cc(-c3nnc(SCC(=O)NCc4ccccc4)n3C)oc12,-17
O=c1[nH]nnc2sc3c(c12)CCCC3,-1
O=C(NCc1ccc2c(c1)OCO2)c1ccc(CN2CCOCC2)cc1,-7
CCOc1ccc(OCC)c(NC(=O)C2CCN(S(=O)(=O)c3cnc[nH]3)CC2)c1,-3
Fc1cccc(Nc2cc(-n3cccn3)ncn2)c1,2
SMILES,E coli WT inh
CC(=O)Nc1cc(NC(C)=O)cc(C(=O)OCC(=O)N2CC(C)OC(C)C2)c1 (stereo not drawn),-5
CC(NC(=O)Nc1ccc(F)cc1F)c1ccncc1 (stereo not drawn),-6
CCOc1cc(C(=O)N(C)c2ccccc2)cc(OCC)c1OCC,5
CS(=O)(=O)N(CCc1ccccc1)CC(=O)NCc1ccco1,-4
CCn1nc(C(=O)O)c(=O)c2cc3c(cc21)OCO3,42
CC1CCN(Cc2ccc(NC(=O)C3CCN(c4nnc(-n5cccc5)s4)CC3)cc2)CC1,5
O=c1[nH]c(=O)n([C@H]2C[C@H](O)[C@@H](CO)O2)cc1F,17
CC(=O)c1cc(F)c(N2CCN(C(=O)Cc3ccccc3)CC2)cc1C,0
COc1cccc(CN(C)CC(=O)NC(=O)NCc2ccco2)c1,8
O=C(c1ccccc1CCc1ccccc1)N1CCN(c2ccccn2)CC1,-16
CC(C)(C)N1C(=O)c2ccc(C(=O)NCc3ccco3)cc2C1=O,4
CCOc1ccccc1NC(=O)CCN1CCN(S(=O)(=O)c2ccc(Br)cc2)CC1,3
COc1ccc(OC)c(NC(=O)CSc2nnc(N)s2)c1,-9
CCC(=O)c1ccc(OCCSc2ncccn2)cc1,-15
Cc1ccc2nc(NC3=NCN(Cc4ccc5c(c4)OCO5)CN3)nc(C)c2c1,-22
Cc1occc1-c1nnc(SCC(=O)N2CCc3ccccc32)o1,2
CCSCc1nnc(SCC(=O)Nc2cccc(SC)c2)n1C,5
CCN1CCN(C(=O)Nc2cccc(C(F)(F)F)c2)CC1,-11
COC(=O)c1sccc1NC(=O)c1csc(C)c1,0
COc1ccc(Cl)c(S(=O)(=O)N2CCCC2)c1,-16
CCN(CC)S(=O)(=O)c1cc(C(=O)n2cccn2)c(Cl)cc1Cl,5
COc1cc(Cl)c(C)cc1NC(=O)COC(=O)c1cnc(C)cn1,10
CCCC1C(C#N)=C(N)Oc2n[nH]c(C(C)(C)C)c21 (stereo not drawn),16
CCN(CC)CCCN1C(=O)C(=O)/C(=C(/O)c2ccccc2)C1c1ccccn1 (stereo not drawn),-4
COc1ccc(N2C(=O)C3CCCN3C2c2ccc(F)cc2)cc1Cl (stereo not drawn),15
SMILES,E coli WT inh
Cc1cc(O)c(C(C)C)cc1NS(=O)(=O)c1ccccc1,-16
CCOc1nc(-c2ccccc2)ccc1-c1noc(-c2ccc(OC)c(OC)c2)n1,2
Nc1nc2n(n1)C(c1cccc(Br)c1)CC(c1ccc(F)cc1)N2 (stereo not drawn),6
C1COC(NC(C2CC2)C2CC2)=N1,0
COc1cccc(C(=O)Nc2cc(C)c3c(=O)oc4ccccc4c3n2)c1,7
Cc1cc(N2CCCC2=O)c(N)cc1N,-21
COC(=O)Nc1nnc(-c2ccccc2Cl)s1,-16
Cc1cccc(N2CCN(C(=O)CCn3c(=S)[nH]c4cc5c(cc4c3=O)OCO5)CC2C)c1 (stereo not drawn),-1
CCOC(=O)c1[nH]cc(-c2ccccc2)c1N1CCOCC1,-4
c1ccc2c(c1)oc1c(N3CCN(Cc4ccc5c(c4)OCO5)CC3)ncnc12,-16
CCn1c(=S)sc2nc(C)sc21,-1
O=C(O)C(Oc1ccc2c3c(c(=O)oc2c1)CCC3)c1ccccc1 (stereo not drawn),-16
O=S(=O)(NCCSc1nnnn1-c1ccccc1)c1cccs1,-13
COC(=O)c1ccc(CSc2nc3ccccc3c(=O)n2Cc2ccco2)o1,-1
Cc1ccc(S(=O)(=O)NC(=O)c2cc(C)n(CCCn3ccnc3)c2C)cc1,-4
CCOC(=O)N1CCN(C(=O)C(NS(=O)(=O)c2cccc3nsnc23)c2ccccc2)CC1 (stereo not drawn),16
